# Measured values published in ChEMBL document CHEMBL1121917, “Structure--activity relationships in a broad-spectrum anthelmintic series. Acid chloride phenylhydrazones. 1. Aryl substitutions and chloride variations” (1981).
# What was measured:
# [1] = species: Canis familiaris; test: Percent reduction in Uncinaria eggs per gram, after treatment with 200 mg/dog dose of compound in a single treatment; type: functional, Canis lupus familiaris, Egg
# Method in brief: (§1)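 Dogs naturally infected with Toxascaris leonina were experimentally infected with mixed Ancylostoma caninum and Uncinaria stenocephala larvae. Finely ground compound was given orally in gelatin capsules. Three egg count determinations were made before and three after treatment in each experiment.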
# [2] = species: Canis familiaris; test: Percent reduction in Uncinaria eggs per gram, after treatment with 250 mg/dog dose of compound in a single treatment; type: functional, Canis lupus familiaris, Egg
# [3] = species: Canis familiaris; test: Percent reduction in Uncinaria eggs per gram, after treatment with 275 mg/dog dose of compound in a single treatment; type: functional, Canis lupus familiaris, Egg
# [4] = species: Canis familiaris; test: Percent reduction in Ancylostoma eggs per gram, after treatment with 200 mg/dog dose of compound in a single treatment; type: functional, Canis lupus familiaris, Egg
# Method in brief: (§2)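 Dogs naturally infected with Toxascaris leonina were experimentally infected with mixed Ancylostoma caninum and Uncinaria stenocephala larvae. Finely ground compound was given orally in gelatin capsules. Fecal egg counts were taken three times before and three times after treatment, and activity was taken as the fall in egg counts.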
# [5] = species: Canis familiaris; test: Percent reduction in Ancylostoma eggs per gram, after treatment with 250 mg/dog dose of compound in a single treatment; type: functional, Canis lupus familiaris, Egg; method in brief: as §2
# [6] = species: Canis familiaris; test: Percent reduction in Ancylostoma eggs per gram, after treatment with 275 mg/dog dose of compound in a single treatment; type: functional, Canis lupus familiaris, Egg; method in brief: as §2
# [7] = species: Canis familiaris; test: Percent reduction in Toxascaris eggs per gram, after treatment with 200 mg/dog dose of compound in a single treatment; type: functional, Canis lupus familiaris, Egg; method in brief: as §1
# [8] = species: Canis familiaris; test: Percent reduction in Trichuris eggs per gram, after treatment with 200 mg/dog dose of compound in a single treatment; type: functional, Canis lupus familiaris, Egg
# [9] = species: Mus musculus; test: Percent clearance of Nematospiroides dubius from mouse oral treatment of 0.25 mg/mouse/day of compound; type: functional
# Method in brief: (§3)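 Mice naturally carrying Syphacia obvelata were experimentally infected with Nematospiroides dubius and Hymenolepis nana, then grouped after a 2-week prepatency. Finely ground compound was suspended in aqueous 0.10% carboxymethylcellulose, 0.04% polysorbate 80 and 0.0042% polyparaben, and 0.1 mL was given orally by cannula once daily for 4 days to five mice. Necropsy followed 2 days later, scoring presence or absence of each parasite. Control clearance was subtracted from the treated clearance.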
# [10] = species: Mus musculus; test: Percent clearance of Syphacaia obvelata from mouse after oral treatment of 0.25 mg/mouse/day of compound; type: functional; method in brief: as §3
# [11] = test system: Ovis aries; test: Percent reduction in Trichostrongylus eggs per gram, after treatment with 200 mg/kg dose of compound in sheep perorally; type: functional, Egg; settings: route oral
# [12] = test system: Ovis aries; test: Percent reduction in Trichostrongylus eggs per gram, after treatment with 300 mg/kg dose of compound in sheep perorally; type: functional, Egg; settings: route oral
# [13] = test system: Ovis aries; test: Percent reduction in Trichostrongylus eggs per gram, after treatment with 400 mg/kg dose of compound in sheep perorally; type: functional, Egg; settings: route oral
# [14] = test system: Ovis aries; test: Percent reduction in Trichuris eggs per gram, after treatment with 100 mg/kg dose of compound in sheep perorally; type: functional, Egg; settings: route oral
# [15] = test system: Ovis aries; test: Percent reduction in Trichuris eggs per gram, after treatment with 150 mg/kg dose of compound in sheep perorally; type: functional, Egg; settings: route oral
# [16] = test system: Ovis aries; test: Percent reduction in Trichuris eggs per gram, after treatment with 200 mg/kg dose of compound in sheep perorally; type: functional, Egg; settings: route oral
# [17] = test system: Ovis aries; test: Percent reduction in Trichuris eggs per gram, after treatment with 300 mg/kg dose of compound in sheep perorally; type: functional, Egg; settings: route oral
# [18] = test system: Ovis aries; test: Percent reduction in Trichuris eggs per gram, after treatment with 400 mg/kg dose of compound in sheep perorally; type: functional, Egg; settings: route oral
# [19] = test system: Ovis aries; test: Percent reduction in Haemonchus eggs per gram, after treatment with 100 mg/kg dose of compound in sheep perorally; type: functional, Egg; settings: route oral
# Method in brief: (§4)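 Naturally parasitized lambs received compound orally, either as the aqueous suspension by stomach tube or as finely ground powder in gelatin capsules by balling gun. Activity was judged by the clinical test method, as a significant decrease in posttreatment helminth egg counts.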
# [20] = test system: Ovis aries; test: Percent reduction in Haemonchus eggs per gram, after treatment with 150 mg/kg dose of compound in sheep perorally; type: functional, Egg; settings: route oral; method in brief: as §4
# [21] = test system: Ovis aries; test: Percent reduction in Haemonchus eggs per gram, after treatment with 200 mg/kg dose of compound in sheep perorally; type: functional, Egg; settings: route oral
# Method in brief: (§5)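 Naturally parasitized lambs were dosed orally at the stated mg/kg. Dosing was either as a suspension of finely ground compound by stomach tube, or as ground compound weighed into gelatin capsules and given by balling gun. Activity was scored by the clinical test method: the decrease in posttreatment helminth eggs per gram.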
# [22] = test system: Ovis aries; test: Percent reduction in Haemonchus eggs per gram, after treatment with 300 mg/kg dose of compound in sheep perorally; type: functional, Egg; settings: route oral; method in brief: as §5
# [23] = test system: Ovis aries; test: Percent reduction in Nematodirus eggs per gram, after treatment with 300 mg/kg dose of compound in sheep perorally; type: functional, Egg; settings: route oral; method in brief: as §5
# [24] = test system: Ovis aries; test: Percent reduction in Nematodirus eggs per gram, after treatment with 400 mg/kg dose of compound in sheep perorally; type: functional, Egg; settings: route oral; method in brief: as §5
# [25] = test system: Ovis aries; test: Percent reduction in Oesophagostomum eggs per gram, after treatment with 100 mg/kg dose of compound in sheep perorally; type: functional, Egg; settings: route oral; method in brief: as §5
# [26] = test system: Ovis aries; test: Percent reduction in Oesophagostomum eggs per gram, after treatment with 150 mg/kg dose of compound in sheep perorally; type: functional, Egg; settings: route oral; method in brief: as §5
# [27] = test system: Ovis aries; test: Percent reduction in Oesophagostomum eggs per gram, after treatment with 200 mg/kg dose of compound in sheep perorally; type: functional, Egg; settings: route oral; method in brief: as §5
# [28] = test system: Ovis aries; test: Percent reduction in Strongyloides eggs per gram, after treatment with 200 mg/kg dose of compound in sheep perorally; type: functional, Egg; settings: route oral
# Method in brief: (§6)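 Naturally parasitized lambs, dosed orally either with a suspension by stomach tube or with finely ground compound in gelatin capsules by balling gun. Activity was scored by the clinical test method, meaning a significant fall in helminth egg counts after treatment.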
# [29] = test system: Ovis aries; test: Percent reduction in Haemonchus eggs per gram, after treatment with 400 mg/kg dose of compound in sheep perorally; type: functional, Egg; settings: route oral; method in brief: as §5
# [30] = test system: Ovis aries; test: Percent reduction in Moniezia eggs per gram, after treatment with 150 mg/kg dose of compound in sheep perorally; type: functional, Egg; settings: route oral; method in brief: as §5
# [31] = test system: Ovis aries; test: Percent reduction in Strongyloides eggs per gram, after treatment with 300 mg/kg dose of compound in sheep perorally; type: functional, Egg; settings: route oral; method in brief: as §6
# [32] = test system: Ovis aries; test: Percent reduction in Strongyloides eggs per gram, after treatment with 400 mg/kg dose of compound in sheep perorally; type: functional, Egg; settings: route oral; method in brief: as §6
# [33] = test system: Ovis aries; test: Percent reduction in Ostertagia eggs per gram, after treatment with 400 mg/kg dose of compound in sheep perorally; type: functional, Egg; settings: route oral; method in brief: as §6
# [34] = test system: Ovis aries; test: Percent reduction in Trichostrongylus eggs per gram, after treatment with 100 mg/kg dose of compound in sheep perorally; type: functional, Egg; settings: route oral
# Method in brief: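 Lambs naturally parasitized with helminths. Finely ground compound was given orally, either as an aqueous suspension by stomach tube or weighed into gelatin capsules given by balling gun. Activity was assessed by the clinical test method: the reduction in helminth egg counts after treatment.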
# [35] = test system: Ovis aries; test: Percent reduction in Nematodirus eggs per gram, after treatment with 100 mg/kg dose of compound in sheep perorally; type: functional, Egg; settings: route oral; method in brief: as §5
# [36] = test system: Ovis aries; test: Percent reduction in Nematodirus eggs per gram, after treatment with 150 mg/kg dose of compound in sheep perorally; type: functional, Egg; settings: route oral; method in brief: as §5
# [37] = test system: Ovis aries; test: Percent reduction in Nematodirus eggs per gram, after treatment with 200 mg/kg dose of compound in sheep perorally; type: functional, Egg; settings: route oral; method in brief: as §5
# [38] = test system: Ovis aries; test: Percent reduction in Ostertagia eggs per gram, after treatment with 100 mg/kg dose of compound in sheep perorally; type: functional, Egg; settings: route oral; method in brief: as §5
# [39] = test system: Ovis aries; test: Percent reduction in Ostertagia eggs per gram, after treatment with 150 mg/kg dose of compound in sheep perorally; type: functional, Egg; settings: route oral; method in brief: as §5
# [40] = test system: Ovis aries; test: Percent reduction in Ostertagia eggs per gram, after treatment with 200 mg/kg dose of compound in sheep perorally; type: functional, Egg; settings: route oral; method in brief: as §6
# [41] = test system: Ovis aries; test: Percent reduction in Ostertagia eggs per gram, after treatment with 300 mg/kg dose of compound in sheep perorally; type: functional, Egg; settings: route oral; method in brief: as §6
# [42] = test system: Ovis aries; test: Percent reduction in Cooperia eggs per gram, after treatment with 100 mg/kg dose of compound in sheep perorally; type: functional, Egg; settings: route oral; method in brief: as §4
# [43] = test system: Ovis aries; test: Percent reduction in Strongyloides eggs per gram, after treatment with 100 mg/kg dose of compound in sheep perorally; type: functional, Egg; settings: route oral; method in brief: as §6
# [44] = test system: Ovis aries; test: Percent reduction in Strongyloides eggs per gram, after treatment with 150 mg/kg dose of compound in sheep perorally; type: functional, Egg; settings: route oral; method in brief: as §6
# [45] = test system: Ovis aries; test: Percent reduction in Trichostrongylus eggs per gram, after treatment with 150 mg/kg dose of compound in sheep perorally; type: functional, Egg; settings: route oral
# [46] = test system: Ovis aries; test: Percent reduction in Oesophagostomum eggs per gram, after treatment with 300 mg/kg dose of compound in sheep perorally; type: functional, Egg; settings: route oral; method in brief: as §5
# [47] = species: Mus musculus; test: Percent clearance of Nematospiroides dubius from mouse after oral treatment of 0.45 mg/mouse/day; type: functional; method in brief: as §3
# [48] = species: Mus musculus; test: Percent clearance of Hymenolepis nana from mouse after oral treatment of 0.45 mg/mouse/day; type: functional; method in brief: as §3
# [49] = test system: Ovis aries; test: Percent reduction in Trichuris eggs per gram, after treatment with 200 mg/kg dose of compound perorally in sheep; type: functional, Egg; settings: dose 100 mg/kg; route oral; in the assay text read “100 mg/kg” for “200 mg/kg”; method in brief: as §6
# [50] = test system: Ovis aries; test: Percent reduction in Haemonchus eggs per gram, after treatment with 200 mg/kg dose of compound perorally in sheep; type: functional, Egg; settings: dose 100 mg/kg; route oral; in the assay text read “100 mg/kg” for “200 mg/kg”; method in brief: as §5
# [51] = test system: Ovis aries; test: Percent reduction in Oesophagostomum eggs per gram, after treatment with 200 mg/kg dose of compound perorally in sheep; type: functional, Egg; settings: dose 100 mg/kg; route oral; in the assay text read “100 mg/kg” for “200 mg/kg”; method in brief: as §5
# [52] = test system: Ovis aries; test: Percent reduction in Nematodirus eggs per gram, after treatment with 200 mg/kg dose of compound perorally in sheep; type: functional, Egg; settings: route oral; method in brief: as §5
smiles,measurement,setting,value
Cc1ccc(/C(Cl)=N/Nc2ccccc2)cc1,Reduction,[1],100%
same,Reduction,[2],100%
same,Reduction,[3],99.8%
same,Reduction,[4],100%
same,Reduction,[5],100%
same,Reduction,[6],100%
same,Reduction,[7],100%
same,Reduction,[8],100%
same,Parasite_Clearance,[9],20%
same,Parasite_Clearance,[10],100%
same,Reduction,[11],100%
same,Reduction,[12],100%
same,Reduction,[13],100%
same,Reduction,[14],29%
same,Reduction,[15],25%
same,Reduction,[16],0%
same,Reduction,[17],0%
same,Reduction,[18],0%
same,Reduction,[19],84%
same,Reduction,[20],100%
same,Reduction,[21],100%
same,Reduction,[22],100%
same,Reduction,[23],100%
same,Reduction,[24],100%
same,Reduction,[25],100%
same,Reduction,[26],79%
same,Reduction,[27],100%
same,Reduction,[28],37%
same,Reduction,[29],100%
same,Reduction,[30],100%
same,Reduction,[31],100%
same,Reduction,[32],100%
same,Reduction,[33],100%
same,Reduction,[34],73%
same,Reduction,[35],100%
same,Reduction,[36],100%
same,Reduction,[37],100%
same,Reduction,[38],96%
same,Reduction,[39],100%
same,Reduction,[40],100%
same,Reduction,[41],100%
same,Reduction,[42],100%
same,Reduction,[43],99%
same,Reduction,[44],100%
same,Reduction,[45],98%
same,Reduction,[46],100%
Cl/C(=N\Nc1ccccc1)c1ccccc1,Parasite_Clearance,[47],100%
same,Parasite_Clearance,[48],40%
same,Reduction,[49],0%
same,Reduction,[50],87%
same,Reduction,[51],89%
same,Reduction,[52],100%
